In ChEMBL document CHEMBL4376852, “Ligand-Based Design of Allosteric Retinoic Acid Receptor-Related Orphan Receptor γt (RORγt) Inverse Agonists” (J Med Chem, 2020):
pIC50: −log10 of the molar value. In brackets after ≈: the same amount, converted by molar mass. Each block holds one compound with its values, some of them ahead of it.

How the values were obtained:
[1] = biological target: T1, Nuclear receptor ROR-gamma (Homo sapiens, UniProt P51449); test: Competitive inverse agonist activity at human N-terminal His6-tagged RORgammat LBD (265 to 518 residues) expressed in Escherichia coli BL21 (DE3) assessed as inhibition of N-terminal biotinylated co-activator SRC1 box2 peptide recruitment measured after 30 mins in absence of RORgamma agonist cholesterol by TR-FRET assay
T1 sequence (P51449 whole entry): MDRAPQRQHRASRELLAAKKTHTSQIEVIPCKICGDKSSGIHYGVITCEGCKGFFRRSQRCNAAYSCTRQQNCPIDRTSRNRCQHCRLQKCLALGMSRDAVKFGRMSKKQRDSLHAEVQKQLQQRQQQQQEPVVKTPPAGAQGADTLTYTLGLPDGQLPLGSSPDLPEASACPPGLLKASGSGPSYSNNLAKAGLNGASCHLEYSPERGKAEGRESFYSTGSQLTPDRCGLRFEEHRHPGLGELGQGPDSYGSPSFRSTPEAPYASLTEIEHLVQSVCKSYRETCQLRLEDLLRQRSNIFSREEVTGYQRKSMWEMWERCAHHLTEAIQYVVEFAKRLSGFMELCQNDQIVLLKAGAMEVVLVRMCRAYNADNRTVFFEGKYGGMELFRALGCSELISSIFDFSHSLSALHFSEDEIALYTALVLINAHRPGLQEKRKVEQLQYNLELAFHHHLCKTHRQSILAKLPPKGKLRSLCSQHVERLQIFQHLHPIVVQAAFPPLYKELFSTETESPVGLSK

[2] = biological target: T1, Nuclear receptor ROR-gamma; test: (§1) Competitive inverse agonist activity at human N-terminal His6-tagged RORgammat LBD (265 to 518 residues) expressed in Escherichia coli BL21 (DE3) assessed as inhibition of N-terminal biotinylated co-activator SRC1 box2 peptide recruitment measured after 30 mins in presence of 0.25 uM RORgamma agonist cholesterol by TR-FRET assay
[3] = biological target: T1, Nuclear receptor ROR-gamma; test: as §1, with “1” for “0.25”
[4] = biological target: T1, Nuclear receptor ROR-gamma; test: (§2) Inverse agonist activity at human N-terminal His6-tagged RORgammat LBD (265 to 518 residues) expressed in Escherichia coli BL21 (DE3) assessed as inhibition of N-terminal biotinylated co-activator SRC1 box2 peptide recruitment measured after 30 mins by TR-FRET assay
[5] = biological target: T2, Peroxisome proliferator-activated receptor gamma (Homo sapiens, UniProt P37231); test: Inverse agonist activity at His6-tagged PPARgamma LBD (unknown origin) assessed as inhibition of rosiglitazone-induced N-terminal biotinylated co-activator SRC1 box2 peptide recruitment measured after 30 mins by TR-FRET assay
T2 sequence (P37231 whole entry): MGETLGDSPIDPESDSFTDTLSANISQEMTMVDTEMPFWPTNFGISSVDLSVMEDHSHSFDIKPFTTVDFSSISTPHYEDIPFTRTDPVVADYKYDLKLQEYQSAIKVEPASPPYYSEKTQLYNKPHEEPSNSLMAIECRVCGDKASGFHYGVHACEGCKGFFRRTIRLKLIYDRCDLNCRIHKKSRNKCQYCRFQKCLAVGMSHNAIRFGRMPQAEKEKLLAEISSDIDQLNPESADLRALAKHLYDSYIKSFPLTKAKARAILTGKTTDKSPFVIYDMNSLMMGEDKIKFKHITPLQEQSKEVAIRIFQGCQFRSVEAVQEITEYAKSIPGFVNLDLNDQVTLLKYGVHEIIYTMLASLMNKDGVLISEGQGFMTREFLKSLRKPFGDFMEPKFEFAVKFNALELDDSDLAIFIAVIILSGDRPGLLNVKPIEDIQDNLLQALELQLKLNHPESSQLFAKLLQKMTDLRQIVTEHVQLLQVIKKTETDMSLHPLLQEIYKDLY
In short: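 His6-PPARγ-LBD at 100 nM with 100 nM N-terminal biotinylated SRC-1 box2 peptide in 10 mM HEPES, 150 mM NaCl, 5 mM DTT, 0.1% BSA, 0.1 mM CHAPS, pH 7.5, with 1 μM rosiglitazone. Tb anti-His donor, D2-streptavidin acceptor. Compounds in DMSO, 2× dilution series, 2% DMSO final. 30 min at room temperature. IC50 from sigmoidal fit of FRET ratio. Triplicate.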

[6] = Chemical stability of the compound in pH 7.4 aqueous buffer assessed as parent compound remaining at 2 uM measured after 24 hrs by LC-MS analysis; assay type: physicochemical; conditions: read-out: Stability
In short: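 Compound at 2 μM final in aqueous buffer pH 7.4, sampled at 1, 7 and 24 h; LC–MS quantitation of each aliquot, % remaining expressed relative to the zero time point.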

[7] = Kinetic solubility of the compound in pH 7.4 aqueous buffer at 500 uM measured after 90 mins by spectrophotometric method; assay type: physicochemical; conditions: read-out: Kinetic_solubility
[8] = Permeability of the compound at 500 uM after 20 hrs by PAMPA; assay type: ADME
In short: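 Donor compartment starts at 500 μM compound; after 20 h incubation, receiver-well absorbance read by spectrophotometry; permeation normalized to flux across a blank filter.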

[9] = Intrinsic clearance in human liver microsomes at 3 uM measured up to 90 mins in presence of metabolic phase 1 cofactors by LC-MS analysis; assay type: ADME, Microsome; conditions: 1.5 h
[10] = Stability in human liver microsomes assessed as parent compound remaining at 5 uM measured after 1 hr in presence of metabolic phase 2 cofactors UDPGA by LC-MS analysis; assay type: ADME, Microsome; conditions: read-out: Stability
In short: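 Glucuronidation conditions: 5 μM compound with liver microsomes supplemented with UDPGA, 1 h at 37 °C; % remaining determined by LC–MS.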

[11] = Stability of the compound in plasma (unknown origin) assessed as parent compound remaining at 5 uM measured after 1 hr by LC-MS analysis; assay type: ADME, cell-free; conditions: read-out: Stability
In short: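 5 μM compound incubated in 100% plasma for 1 h at 37 °C; % remaining by LC–MS.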

[12] = Protein binding in plasma (unknown origin) at 5 uM measured after 6 hrs by LC-MS based equilibrium dialysis analysis; assay type: ADME, cell-free; conditions: read-out: PPB (converted)
In short: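 Equilibrium dialysis: plasma incubated with 5 μM compound for 6 h at 37 °C, final compound concentrations determined by LC–MS.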

[13] = biological target: T3, Nuclear receptor ROR-gamma (Homo sapiens) (UniProt P51449); test: as §2
T3 sequence (whole entry): T1 sequence (P51449 whole entry)

Structure (SMILES): C[C@H]1O[C@@H](O[C@H]2[C@@H](O)C[C@H](O[C@H]3[C@@H](O)C[C@H](O[C@H]4CC[C@@]5(C)[C@H](CC[C@@H]6[C@@H]5C[C@@H](O)[C@]5(C)[C@@H](C7=CC(=O)OC7)CC[C@]65O)C4)O[C@@H]3C)O[C@@H]2C)C[C@H](O)[C@@H]1O [DIGOXIN]
pIC50 [1]: 5.15
pIC50 [2]: 4.47
pIC50 [3]: 4.07

Structure (SMILES): O=C(O)c1ccc(C(=O)Nc2c(-c3c(Cl)cccc3C(F)(F)F)noc2-c2ccccc2)cc1
pIC50 [4]: < 4.00

Structure (SMILES): O=C(O)c1ccc(NCc2c(-c3c(Cl)cccc3C(F)(F)F)noc2-c2cccc(O)c2)cc1
pIC50 [5]: < 4.00

remaining at 24 h, 2 µM [6]: 95.3%
solubility kinetic at 1.5 h, 500 µM [7]: 411 µM (≈ 190 µg/mL)
permeability [8]: 33.6%
CLH [9]: 20.7 µL/min/mg
remaining at 1 h, 5 µM [10]: 69.8%
remaining at 1 h, 5 µM [11]: 85.9%
fraction unbound at 6 h, 5 µM [12]: 0.001
Structure (SMILES): O=C(O)c1ccc(NCc2c(-c3c(Cl)cccc3C(F)(F)F)noc2-c2cc[nH]c2)cc1

Structure (SMILES): O=C(O)c1ccc(NCc2c(-c3c(Cl)cccc3C(F)(F)F)noc2-c2cccs2)cc1
pIC50 [4]: 5.76
pIC50 [5]: < 4.00

Structure (SMILES): O=C(O)c1ccc(NCc2c(-c3c(Cl)cccc3C(F)(F)F)noc2-c2ccco2)cc1
pIC50 [5]: < 4.00
remaining at 24 h, 2 µM [6]: 100%
solubility kinetic at 1.5 h, 500 µM [7]: 392 µM (≈ 181 µg/mL)
permeability [8]: 50.4%
CLH [9]: 43.2 µL/min/mg
remaining at 1 h, 5 µM [10]: 92.8%
remaining at 1 h, 5 µM [11]: 86.5%

inhibition [13]: Dose-dependent effect
remaining at 24 h, 2 µM [6]: 95.4%
solubility kinetic at 1.5 h, 500 µM [7]: 490 µM (≈ 239 µg/mL)
permeability [8]: 60.1%
remaining at 1 h, 5 µM [10]: 100%
remaining at 1 h, 5 µM [11]: 99.9%
fraction unbound at 6 h, 5 µM [12]: 0.022
Structure (SMILES): O=C(O)c1ccc(NC(=O)c2c(-c3c(Cl)cccc3C(F)(F)F)noc2-c2ccccc2)cc1

Structure (SMILES): O=C(O)Cc1ccc(NC(=O)c2c(-c3c(Cl)cccc3C(F)(F)F)noc2-c2ccccc2)cc1
pIC50 [4]: < 4.00

pIC50 [5]: 4.10
Structure (SMILES): O=C(O)c1ccc(NCc2c(-c3c(Cl)cccc3C(F)(F)F)noc2-c2ccccc2)cc1

remaining at 24 h, 2 µM [6]: 81%
solubility kinetic at 1.5 h, 500 µM [7]: 390 µM (≈ 173 µg/mL)
permeability [8]: 23.7%
remaining at 1 h, 5 µM [10]: 47.1%
remaining at 1 h, 5 µM [11]: 100%
fraction unbound at 6 h, 5 µM [12]: 0.001
Structure (SMILES): O=C(O)c1ccc(-c2nn(C(=O)c3c(Cl)cccc3C(F)(F)F)c3ccccc23)cc1

Structure (SMILES): O=C(O)c1c(-c2c(Cl)cccc2C(F)(F)F)noc1-c1ccccc1
pIC50 [4]: < 4.00

Structure (SMILES): O=C(O)c1ccc(NCc2c(-c3c(Cl)cccc3C(F)(F)F)noc2-c2cccc3ccccc23)cc1
pIC50 [4]: < 4.00
pIC50 [5]: < 4.00

Structure (SMILES): CC(C)(C)OC(=O)c1ccc(NC(=O)c2c(-c3c(Cl)cccc3C(F)(F)F)noc2-c2ccccc2)cc1
pIC50 [4]: < 4.00

Structure (SMILES): Cc1onc(-c2c(Cl)cccc2C(F)(F)F)c1C(=O)Nc1ccc(C(=O)O)cc1
inhibition [13]: Dose-dependent effect
pIC50 [4]: < 4.00
